Source: ChEMBL document CHEMBL1121657, “Effects of 1-arylpyrroles and naphthoflavones upon cytochrome P-450 dependent monooxygenase activities” (J Med Chem, 1981)

Experiments:
Rattus norvegicus [1] = organism: Rattus norvegicus; assay: Michaelis-Menten constant for 7-ethoxycoumarin deethylation in rat liver microsomes exposed to beta-naphthoflavone at 500 uM; conditions: Microsome
Summary of the method: (§1)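 Liver microsomes from young male Sprague-Dawley rats (75-125 g) given the inducer ip in corn oil at 50 mg/kg on 3 successive days, microsomes isolated on day 4. 7-Ethoxycoumarin (2.5 to 300 μM final) in 0.1 M Tris-HCl pH 7.4 with NADPH-regenerating system. Reaction started with microsomal protein (0.375-0.56 mg), run 4 min at 37 °C, stopped with TCA. 7-Hydroxycoumarin read fluorometrically at pH 10.3. Inhibitor added from methanol stock, ≥4 assays per condition. KM/Vmax obtained by the Eisenthal–Cornish-Bowden direct linear method with 95% distribution-free confidence limits.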

Rattus norvegicus [2] = organism: Rattus norvegicus; assay: Michaelis-Menten constant for 7-ethoxycoumarin deethylation in rat liver microsomes exposed to beta-naphthoflavone at 1000 nM; conditions: Microsome
Rattus norvegicus [3] = organism: Rattus norvegicus; assay: Compound was evaluated for alpha -rate constant, in liver microsomes from 3-methylcholanthrene-exposed rats; conditions: Microsome
Summary of the method: (§2)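 Rats (male Sprague-Dawley, 75-125 g) dosed ip with 3MC or βNF, 50 mg/kg in corn oil, on 3 successive days; liver microsomes isolated day 4. 7-Ethoxycoumarin deethylation (2.5-300 μM substrate) measured with inhibitor present; KM and Vmax by Eisenthal–Cornish-Bowden direct linear method. Ki from x-intercept of least-squares KM/Vmax vs [I]; αKi from x-intercept of 1/Vmax vs [I].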

Rattus norvegicus [4] = organism: Rattus norvegicus; assay: Michaelis-Menten constant for 7-ethoxycoumarin deethylation in rat liver microsomes exposed to 3-methylcholanthrene at concentration of 100 uM; conditions: Microsome
Summary of the method: (§3)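 Liver microsomes from male Sprague-Dawley rats given 3MC or βNF ip (50 mg/kg/day, corn oil, 3 days), harvested day 4. NADPH-regenerating system in 0.1 M Tris-HCl pH 7.4. Substrate 2.5-300 μM final. Inhibitor added from methanol stock. Reaction started with 0.375-0.56 mg microsomal protein, run 4 min at 37 °C, stopped with TCA. 7-Hydroxycoumarin fluorescence read at pH 10.3. At least four assays per substrate concentration. KM and Vmax by direct linear method, with distribution-free 95% confidence limits.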

Rattus norvegicus [5] = organism: Rattus norvegicus; assay: Michaelis-Menten constant for 7-ethoxycoumarin deethylation in rat liver microsomes exposed to 3-methylcholanthrene at concentration of 200 uM; conditions: Microsome; summary of the method: as §3
[6] = Compound was evaluated for inhibition constant, in liver microsomes from 3-methylcholanthrene-exposed rats; set-up: species or system Rattus norvegicus, Microsome
Rattus norvegicus [7] = organism: Rattus norvegicus; assay: Maximum rate constant for 7-ethoxycoumarin deethylation in rat liver microsomes exposed to beta-naphthoflavone at concentration of 1000 uM; conditions: Microsome; summary of the method: as §3
Rattus norvegicus [8] = organism: Rattus norvegicus; assay: Compound was evaluated for alpha -rate constant, in liver microsomes from beta-naphthoflavone-exposed rats; conditions: Microsome; summary of the method: as §2
Rattus norvegicus [9] = organism: Rattus norvegicus; assay: Michaelis-Menten constant for 7-ethoxycoumarin deethylation in rat liver microsomes exposed to 3-methylcholanthrene at concentration of 50 nM; conditions: Microsome
[10] = Compound was evaluated for inhibition constant, in liver microsomes from beta-naphthoflavone-exposed rats; set-up: species or system Rattus norvegicus, Microsome
Rattus norvegicus [11] = organism: Rattus norvegicus; assay: Maximum rate constant for 7-ethoxycoumarin deethylation in rat liver microsomes 3-methylcholanthrene at concentration of 100 nM; conditions: Microsome
Rattus norvegicus [12] = organism: Rattus norvegicus; assay: Maximum rate constant for 7-ethoxycoumarin deethylation in rat liver microsomes exposed to beta-naphthoflavone at concentration of 1500 uM; conditions: Microsome; summary of the method: as §3
Rattus norvegicus [13] = organism: Rattus norvegicus; assay: Maximum rate constant for 7-ethoxycoumarin deethylation in rat liver microsomes 3-methylcholanthrene at concentration of 50 nM; conditions: Microsome
Rattus norvegicus [14] = organism: Rattus norvegicus; assay: Maximum rate constant for 7-ethoxycoumarin deethylation in rat liver microsomes 3-methylcholanthrene at concentration of 200 nM; conditions: Microsome
Rattus norvegicus [15] = organism: Rattus norvegicus; assay: Michaelis-Menten constant for 7-ethoxycoumarin deethylation in rat liver microsomes exposed to beta-naphthoflavone at 1500 nM; conditions: Microsome
Rattus norvegicus [16] = organism: Rattus norvegicus; assay: Maximum rate constant for 7-ethoxycoumarin deethylation in rat liver microsomes exposed to beta-naphthoflavone at 500 uM; conditions: Microsome; summary of the method: as §3
Rattus norvegicus [17] = organism: Rattus norvegicus; assay: Michaelis-Menten constant for 7-ethoxycoumarin deethylation in rat liver microsomes exposed to beta-naphthoflavone at 5 uM; conditions: Microsome; summary of the method: as §3
Rattus norvegicus [18] = organism: Rattus norvegicus; assay: Maximum rate constant for 7-ethoxycoumarin deethylation in rat liver microsomes exposed to beta-naphthoflavone at 1 uM; conditions: Microsome; summary of the method: as §3
Rattus norvegicus [19] = organism: Rattus norvegicus; assay: Maximum rate constant for 7-ethoxycoumarin deethylation in rat liver microsomes exposed to beta-naphthoflavone at 2.5 uM; conditions: Microsome; summary of the method: as §3
Rattus norvegicus [20] = organism: Rattus norvegicus; assay: Michaelis-Menten constant for 7-ethoxycoumarin deethylation in rat liver microsomes exposed to beta-naphthoflavone at 2.5 uM; conditions: Microsome; summary of the method: as §3
Rattus norvegicus [21] = organism: Rattus norvegicus; assay: Maximum rate constant for 7-ethoxycoumarin deethylation in rat liver microsomes exposed to beta-naphthoflavone at 5 uM; conditions: Microsome; summary of the method: as §3
Rattus norvegicus [22] = organism: Rattus norvegicus; assay: Michaelis-Menten constant for 7-ethoxycoumarin deethylation in rat liver microsomes exposed to beta-naphthoflavone at 1 uM; conditions: Microsome; summary of the method: as §3
Rattus norvegicus [23] = organism: Rattus norvegicus; assay: Michaelis-Menten constant for 7-ethoxycoumarin deethylation in rat liver microsomes 3-methylcholanthrene at a concentration of 5 uM; conditions: Microsome; summary of the method: as §3
Rattus norvegicus [24] = organism: Rattus norvegicus; assay: Maximum rate constant for 7-ethoxycoumarin deethylation in rat liver microsomes exposed to 3-methylcholanthrene at 50 uM; conditions: Microsome; summary of the method: as §3
Rattus norvegicus [25] = organism: Rattus norvegicus; assay: Maximum rate constant for 7-ethoxycoumarin deethylation in rat liver microsomes exposed to beta-naphthoflavone at 100 uM; conditions: Microsome; summary of the method: as §3
Rattus norvegicus [26] = organism: Rattus norvegicus; assay: Michaelis-Menten constant for 7-ethoxycoumarin deethylation in rat liver microsomes exposed to 3-methylcholanthrene at a concentration of 5 uM; conditions: Microsome; summary of the method: as §3
Rattus norvegicus [27] = organism: Rattus norvegicus; assay: Michaelis-Menten constant for 7-ethoxycoumarin deethylation in rat liver microsomes exposed to beta-naphthoflavone at 200 uM; conditions: Microsome; summary of the method: as §3
Rattus norvegicus [28] = organism: Rattus norvegicus; assay: Michaelis-Menten constant for 7-ethoxycoumarin deethylation in rat liver microsomes exposed to beta-naphthoflavone at 100 uM; conditions: Microsome; summary of the method: as §3
Rattus norvegicus [29] = organism: Rattus norvegicus; assay: Michaelis-Menten constant for 7-ethoxycoumarin deethylation in rat liver microsomes exposed to 3-methylcholanthrene at concentration of 10 uM; conditions: Microsome; summary of the method: as §3
Rattus norvegicus [30] = organism: Rattus norvegicus; assay: Michaelis-Menten constant for 7-ethoxycoumarin deethylation in rat liver microsomes exposed to beta-naphthoflavone at 50 uM; conditions: Microsome; summary of the method: as §1
Rattus norvegicus [31] = organism: Rattus norvegicus; assay: Maximum rate constant for 7-ethoxycoumarin deethylation in rat liver microsomes exposed to 3-methylcholanthrene at 5 uM; conditions: Microsome; summary of the method: as §3
Rattus norvegicus [32] = organism: Rattus norvegicus; assay: Compound was evaluated for alpha inhibition constant, in liver microsomes from 3-methylcholanthrene-exposed rats; conditions: Microsome; summary of the method: as §2
Rattus norvegicus [33] = organism: Rattus norvegicus; assay: Maximum rate constant for 7-ethoxycoumarin deethylation in rat liver microsomes exposed to beta-naphthoflavone at 200 uM; conditions: Microsome; summary of the method: as §3
Rattus norvegicus [34] = organism: Rattus norvegicus; assay: Compound was evaluated for alpha inhibition constant, in liver microsomes from beta-naphthoflavone-exposed rats; conditions: Microsome; summary of the method: as §2
Rattus norvegicus [35] = organism: Rattus norvegicus; assay: Maximum rate constant for 7-ethoxycoumarin deethylation in rat liver microsomes exposed to beta-naphthoflavone at 50 uM; conditions: Microsome; summary of the method: as §3
Rattus norvegicus [36] = organism: Rattus norvegicus; assay: Michaelis-Menten constant for 7-ethoxycoumarin deethylation in rat liver microsomes exposed to beta-naphthoflavone at 150 uM; conditions: Microsome; summary of the method: as §3
Rattus norvegicus [37] = organism: Rattus norvegicus; assay: Michaelis-Menten constant for 7-ethoxycoumarin deethylation in rat liver microsomes exposed to beta-naphthoflavone at 10 uM […]; conditions: Microsome; summary of the method: as §3
Rattus norvegicus [38] = organism: Rattus norvegicus; assay: Maximum rate constant for 7-ethoxycoumarin deethylation in rat liver microsomes exposed to beta-naphthoflavone at 150 uM; conditions: Microsome; summary of the method: as §3

Compound: O=c1cc(-c2ccccc2)oc2cc3ccccc3cc12
- Km (Rattus norvegicus [1]): 36.9 µM
- Km (Rattus norvegicus [2]): 66.3 µM
- Alpha Ki (Rattus norvegicus [3]): 0.21 µM
- Km (Rattus norvegicus [4]): 16.7 µM
- Km (Rattus norvegicus [5]): 31.5 µM
- Ki [6]: 0.049 µM
- Vmax (pM min-1 mg-1) (Rattus norvegicus [7]): 1240
- Alpha Ki (Rattus norvegicus [8]): 11 µM
- Km (Rattus norvegicus [9]): 19.2 µM
- Ki [10]: 0.24 µM
- Vmax (pM min-1 mg-1) (Rattus norvegicus [11]): 114
- Vmax (pM min-1 mg-1) (Rattus norvegicus [12]): 1210
- Vmax (pM min-1 mg-1) (Rattus norvegicus [13]): 150
- Vmax (pM min-1 mg-1) (Rattus norvegicus [14]): 88
- Km (Rattus norvegicus [15]): 93.1 µM
- Vmax (pM min-1 mg-1) (Rattus norvegicus [16]): 1300

Compound: CC(C)c1ccccc1-n1ccnc1
- Km (Rattus norvegicus [17]): 41.7 µM
- Vmax (pM min-1 mg-1) (Rattus norvegicus [18]): 734
- Alpha Ki (Rattus norvegicus [8]): 1.4 µM
- Ki [10]: 0.3 µM
- Vmax (pM min-1 mg-1) (Rattus norvegicus [19]): 346
- Km (Rattus norvegicus [20]): 35.8 µM
- Vmax (pM min-1 mg-1) (Rattus norvegicus [21]): 227
- Km (Rattus norvegicus [22]): 22.1 µM

Compound: CC(C)c1ccccc1-n1cccc1
- Km (Rattus norvegicus [23]): 10.2 µM
- Vmax (pM min-1 mg-1) (Rattus norvegicus [24]): 94
- Vmax (pM min-1 mg-1) (Rattus norvegicus [25]): 652
- Ki [6]: 11 µM
- Km (Rattus norvegicus [26]): 17.9 µM
- Km (Rattus norvegicus [27]): 91.3 µM
- Km (Rattus norvegicus [28]): 52.2 µM
- Ki [10]: 19 µM
- Km (Rattus norvegicus [29]): 29.7 µM
- Km (Rattus norvegicus [30]): 44.1 µM
- Vmax (pM min-1 mg-1) (Rattus norvegicus [31]): 141
- Alpha Ki (Rattus norvegicus [32]): 60 µM
- Vmax (pM min-1 mg-1) (Rattus norvegicus [33]): 493
- Alpha Ki (Rattus norvegicus [34]): 270 µM

Compound: c1ccc(-n2cccc2)cc1
- Vmax (pM min-1 mg-1) (Rattus norvegicus [25]): 760
- Alpha Ki (Rattus norvegicus [8]): 430 µM
- Vmax (pM min-1 mg-1) (Rattus norvegicus [35]): 819
- Ki [10]: 27 µM
- Km (Rattus norvegicus [36]): 64.3 µM
- Km (Rattus norvegicus [37]): 41.2 µM
- Km (Rattus norvegicus [30]): 28.4 µM
- Vmax (pM min-1 mg-1) (Rattus norvegicus [38]): 669
